Data published in ChEMBL document CHEMBL1157420, “2-phenyl-4-piperazinylbenzimidazoles: orally active inhibitors of the gonadotropin releasing hormone (GnRH) receptor” (Bioorg Med Chem, 2008).

What was measured:
[1] = molecular target: T1, Gonadotropin-releasing hormone receptor (Homo sapiens) (UniProt P30968); assay: Displacement of [125I]-(D-Trp6)LHRH from human recombinant GnRH receptor at 10 uM
T1 sequence (whole entry): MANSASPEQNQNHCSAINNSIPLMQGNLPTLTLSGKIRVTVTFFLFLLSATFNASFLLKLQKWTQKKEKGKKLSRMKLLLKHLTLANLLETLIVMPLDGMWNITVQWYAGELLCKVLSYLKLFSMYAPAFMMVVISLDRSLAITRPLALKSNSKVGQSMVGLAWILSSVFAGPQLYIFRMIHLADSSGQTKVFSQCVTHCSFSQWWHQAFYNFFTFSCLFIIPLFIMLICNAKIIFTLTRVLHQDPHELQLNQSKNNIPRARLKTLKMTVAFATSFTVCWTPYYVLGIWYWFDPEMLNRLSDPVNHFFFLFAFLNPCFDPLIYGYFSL
In short: (§1)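 Membranes from recombinant cells expressing human or rat GnRH receptor, made in 25 mM Tris-Cl pH 7.4 with 0.1% sodium azide and 0.1% BSA. 50 μg protein incubated with about 50,000 cpm 125I-(D-Trp6)-LHRH for 2 h at 4 °C, with increasing unlabeled competitor. Filtered on BSA-presoaked glass-fiber filters, washed twice, counted by gamma counter. Percent inhibition and IC50 derived.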

[2] = molecular target: T2, Gonadotropin-releasing hormone receptor (Rattus norvegicus, UniProt P30969); assay: Displacement of [125I]-(D-Trp6)LHRH from rat recombinant GnRH receptor; in short: as §1
T2 sequence (P30969 whole entry): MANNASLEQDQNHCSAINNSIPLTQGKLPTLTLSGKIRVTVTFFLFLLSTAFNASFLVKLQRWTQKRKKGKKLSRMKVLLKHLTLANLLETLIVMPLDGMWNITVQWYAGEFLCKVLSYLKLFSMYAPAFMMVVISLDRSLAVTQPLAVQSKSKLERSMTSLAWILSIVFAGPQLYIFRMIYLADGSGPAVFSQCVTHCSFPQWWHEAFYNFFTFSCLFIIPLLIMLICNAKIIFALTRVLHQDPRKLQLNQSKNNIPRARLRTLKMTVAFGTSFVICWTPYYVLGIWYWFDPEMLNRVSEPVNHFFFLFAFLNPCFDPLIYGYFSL

[3] = molecular target: T2, Gonadotropin-releasing hormone receptor; assay: Antagonist activity at […] GnRH receptor in CO2 asphyxiated rat primary pituitary cells assessed as reduction in (D-Trp6)LHRH-induced LH release; assay type: functional, cell-based, Pituitary gland cell
In short: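 Anterior pituitaries from adult rats were minced, dissociated and plated at 30,000 cells/well in DMEM with 25 mM Hepes and 10% FBS, then cultured 72 h at 37 °C, 5% CO2. After washing, cells were treated 3 h in 0.1% BSA medium with an antagonist dose response plus an ED50 concentration of D-Trp6-LHRH. LH in medium measured by RIA; cell toxicity checked by CellTiter-Glo.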

[4] = molecular target: T3, Gonadotropin-releasing hormone receptor (Homo sapiens, UniProt P30968); assay: Antagonist activity at human recombinant GnRH receptor assessed as reduction in (D-Trp6)LHRH-induced myo-(1,2)-[3H]inositol production; assay type: functional
T3 sequence (P30968 whole entry): T1 sequence (whole entry)
In short: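 Recombinant cells expressing human GnRH receptor, pre-labeled with myo-(1,2)-3H-inositol, incubated 1 h in medium with lithium chloride and D-Trp6-LHRH, with or without antagonist. Cells then lysed and labeled inositol phosphates separated from inositol by […] and counted. Run in triplicate, repeated in three independent experiments; IC50 derived.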

[5] = molecular target: T3, Gonadotropin-releasing hormone receptor; assay: Displacement of [125I]-(D-Trp6)LHRH from human recombinant GnRH receptor; in short: as §1
[6] = molecular target: T4, 5-hydroxytryptamine receptor 1A (Homo sapiens, UniProt P08908); assay: Binding affinity to human 5HT1A receptor
T4 sequence (P08908 whole entry): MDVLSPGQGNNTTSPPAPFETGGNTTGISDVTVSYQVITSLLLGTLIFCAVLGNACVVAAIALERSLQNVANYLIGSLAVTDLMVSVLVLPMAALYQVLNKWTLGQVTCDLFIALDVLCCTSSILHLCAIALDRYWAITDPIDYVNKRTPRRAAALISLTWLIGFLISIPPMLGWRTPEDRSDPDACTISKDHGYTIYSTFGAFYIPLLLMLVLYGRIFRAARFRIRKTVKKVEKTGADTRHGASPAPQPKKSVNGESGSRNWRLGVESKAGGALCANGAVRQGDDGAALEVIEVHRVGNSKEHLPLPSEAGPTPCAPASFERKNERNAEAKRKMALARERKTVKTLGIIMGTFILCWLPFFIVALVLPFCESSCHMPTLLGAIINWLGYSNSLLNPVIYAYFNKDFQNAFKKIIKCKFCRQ

Row | SMILES | Activity [1] | IC50 [2] | IC50 [4] | IC50 [5] | further results
1 | O=c1[nH]c2cccc(N3CCN(CCOc4cccc5[nH]c(=S)[nH]c45)CC3)c2[nH]1 | 6% |  |  |  | 
2 | CC(C)(C)c1ccc(-c2nc3c(N4CCN(Cc5ccc6[nH]c(=O)c(=O)[nH]c6c5)CC4)cccc3[nH]2)cc1 |  | 40 nM | 1.7 nM | 4.9 nM | IC50 [3]: 25 nM
3 | FC(F)(F)c1nc2c(N3CCN(Cc4cccc5[nH]c(=S)[nH]c45)CC3)cccc2[nH]1 |  | 51000 nM | 3400 nM | 580 nM | 
4 | CC(C)(C)c1ccc(-c2nc3c(N4CCN(Cc5ccc6ccccc6c5)CC4)cccc3[nH]2)cc1 | 7% |  |  |  | 
5 | CC(C)(C)c1ccc(-c2nc3c(N4CCN(Cc5ccccc5)CC4)cccc3[nH]2)cc1 | 6% |  |  |  | 
6 | S=c1[nH]c2cccc(OCCN3CCN(c4cccc5nccnc45)CC3)c2[nH]1 | 1% |  |  |  | 
7 | FC(F)(F)c1nc2c(N3CCN(CCc4cccc5[nH]c(=S)[nH]c45)CC3)cccc2[nH]1 | 51% |  |  |  | 
8 | O=C(COc1cccc2[nH]c(=S)[nH]c12)N1CCN(c2cccc3[nH]c(C(F)(F)F)nc23)CC1 | 24% |  |  |  | 

Now from value to compound, other results behind:

Row | Activity [1] | IC50 [2] | IC50 [4] | IC50 [5] | SMILES | further results
9 | 42% |  |  |  | FC(F)(F)c1nc2c(N3CCN(CCCc4cccc5nc(C(F)(F)F)[nH]c45)CC3)cccc2[nH]1 | 
10 |  | 72 nM | 24 nM | 5.7 nM | CC(C)(C)c1ccc(-c2nc3c(N4CCN(Cc5cccc6[nH]c(=O)c(=O)[nH]c56)CC4)cccc3[nH]2)cc1 | IC50 [3]: 480 nM
11 |  |  |  | 3300 nM | FC(F)(F)c1nc2c(N3CCN(CCCOc4cccc5[nH]c(=S)[nH]c45)CC3)cccc2[nH]1 | Ki [6]: 2.3 nM
12 |  | 990 nM | 450 nM | 120 nM | CC(C)c1ccc(-c2nc3c(N4CCN(CCOc5cccc6nc(C(F)(F)F)[nH]c56)CC4)cccc3[nH]2)cc1 | 
13 |  | 64000 nM | 21000 nM | 9500 nM | FC(F)(F)c1nc2c(N3CCN(Cc4cccc5nc(C(F)(F)F)[nH]c45)CC3)cccc2[nH]1 | 
14 |  | 5200 nM | 2300 nM | 220 nM | CCc1ccc(-c2nc3c(N4CCN(CCOc5cccc6nc(C(F)(F)F)[nH]c56)CC4)cccc3[nH]2)cc1 | 
15 |  | 710 nM | 1200 nM | 50 nM | CC(C)(C)c1ccc(-c2nc3c(N4CCN(CCOc5cccc6nc(C(F)(F)F)[nH]c56)CC4)cccc3[nH]2)cc1 | 
16 |  |  |  | 1200 nM | Cc1ccc(-c2nc3c(N4CCN(CCOc5cccc6[nH]c(=S)[nH]c56)CC4)cccc3[nH]2)c(C)c1 | 
17 |  |  | 2800 nM | 1300 nM | Cc1ccc(-c2nc3c(N4CCN(CCOc5cccc6[nH]c(=S)[nH]c56)CC4)cccc3[nH]2)cc1 | 
18 | 11% |  |  |  | FC(F)(F)c1nc2cc(N3CCN(CCOc4cccc5[nH]c(=S)[nH]c45)CC3)ccc2[nH]1 | 
